T cruzi HTS: inhibitors of intracellular Trypanosoma cruzi, primary screen, cell-based, plate reader, single point, set 2; intracellular Trypanosoma cruzi in host cells; actives 4.9% (n = 22,000); activity score (inhibition), % at 5.01 µM; in the data active = activity score above about 55%;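 note: parasites and compound incubated about four days before reading; 0% = median of neutral control wells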
INS-1E rescue: protection of INS-1E cells from cytokine death, primary screen, ATP luminescence, single point; INS-1E cytokine-induced death, 48 h; normalised: neutral wells 0, positive control 100; protection from cytokine-induced ATP loss, % at 10 µM; actives 0.1% (n = 20,000);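 active = mean replicate protection from cytokine-induced ATP loss at least 50% and at least 75% of replicates each reaching 50%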
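Assay system: INS-1E rat cells / Quantity: 8000 cells per well / Medium: RPMI without phenol red, 5% FBS / Probe or stimulus: three-cytokine cocktail (IFN-γ, TNF-α, IL-1β) / Dosing: one compound concentration, pin transfer / Timing: 48 h co-treatment, 10 min post-lysis read / Technique: CellTiter-Glo luminescence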
A1 apoptosis 2: A1 inhibitors via caspase activation, primary screen, cell-based, luminescence, HTS, two replicates; MEF A1-2A-BIM cells, caspase-Glo luminescence, 3 h; percent of clofoctol response, DMSO zero; caspase activation, % (no concentration beside the values); 24,000 tested, under 10 active; AID 2465, 2010; in the data active = caspase activation above about 5.9%
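Evaluation: Caspase-3/7 activity from luminescence increase | Assay system: A1-2A-BIM mouse embryonic fibroblasts | Quantity: 2500 MEF cells/well | Medium: RPMI-1640 plus 10% FBS | Detection: Caspase-Glo 3/7 luminescence, 1 h at room temperature | Dosing: 50 nL compound per well, pinned | Timing: Cells settled overnight, compound exposure 3 h at 37 °C, 5% CO2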
An asterisk follows results filed as active; ? = inconclusive; · = not tested or not shown. The entries come from a sample that favours hits as a whole.

SMILES	T cruzi HTS	INS-1E rescue	A1 apoptosis 2
O=C1CS(=O)(=O)C(c2ccccc2)N1c1ccccc1 (stereo not given)	·	·	0.0
C[C@@H]1CN([C@@H](C)CO)C(=O)c2cccc(NC(=O)c3ccc(-c4nccs4)cc3)c2O[C@@H]1CN(C)Cc1ccc(Cl)c(Cl)c1	35.5	-46.8	0.3
Cc1noc(C)c1S(=O)(=O)Nc1ccc2c(c1)C(=O)N([C@H](C)CO)C[C@H](C)[C@@H](CN(C)Cc1ccc(C(=O)Nc3ccccc3N)cc1)O2	68.2*	-14.4	1.1
C[C@H](CO)N1C[C@H](C)[C@@H](CN(C)S(=O)(=O)c2ccc(Cl)cc2)Oc2ccc(NS(=O)(=O)c3ccc(Cl)cc3)cc2C1=O	39.0	-5.0	-0.5
C[C@@H]1CN([C@H](C)CO)C(=O)Cc2cc(NS(=O)(=O)c3ccc(F)cc3)ccc2O[C@@H]1CN(C)S(=O)(=O)c1ccc(Cl)cc1	57.7*	0.2	·
C[C@@H]1CN([C@@H](C)CO)C(=O)c2cccc(NS(=O)(=O)c3ccc(Cl)cc3)c2O[C@@H]1CN(C)Cc1ccc(C(=O)Nc2ccccc2N)cc1	38.7	34.9	·
C[C@@H]1CN([C@H](C)CO)C(=O)Cc2cc(NC(=O)C3CC3)ccc2O[C@H]1CN(C)Cc1ccc(C(=O)Nc2ccccc2N)cc1	19.3	-1.7	·
C[C@@H]1CN([C@H](C)CO)C(=O)c2cccc(NC(=O)c3ccncc3)c2O[C@@H]1CN(C)Cc1ccc(C(F)(F)F)cc1	-1.3	-4.9	0.1
C[C@@H]1CN([C@@H](C)CO)C(=O)Cc2cc(NS(=O)(=O)c3ccc(F)cc3)ccc2O[C@@H]1CN(C)S(=O)(=O)c1ccc(Cl)cc1	65.1*	-12.4	·
C[C@@H]1CN([C@H](C)CO)C(=O)c2cccc(NC(=O)c3nc4ccccc4s3)c2O[C@@H]1CN(C)Cc1ccc(Cl)c(Cl)c1	7.8	-28.3	·
C[C@@H]1CN([C@@H](C)CO)C(=O)c2cccc(NC(=O)c3ccc(-c4nccs4)cc3)c2O[C@@H]1CN(C)Cc1ccc(C(=O)Nc2ccccc2N)cc1	74.6*	?	-0.4
O=C(N/N=C/[C@H](O)[C@H](O)[C@@H](O)[C@@H](O)CO)c1ccccc1O	-8.5	-5.9	0.3
COc1ccc(CN(C)C[C@H]2OCCCC[C@@H](C)Oc3ccc(NC(=O)Nc4ccc(C(F)(F)F)cc4)cc3C(=O)N([C@H](C)CO)C[C@@H]2C)cc1	66.8*	-33.0	·
O=C(NO)c1cccc(C(=O)N/N=C/Cc2ccccc2)c1	-11.0	-4.3	-1.0
Cc1ccc(S(=O)(=O)N(C)C[C@H]2Oc3ccc(NS(=O)(=O)c4ccc(Cl)cc4)cc3CC(=O)N([C@H](C)CO)C[C@H]2C)cc1	77.9*	-18.7	-1.4
C[C@@H]1CN([C@@H](C)CO)C(=O)c2cccc(NC(=O)CCCCCC(=O)Nc3ccccc3N)c2O[C@H]1CN(C)Cc1ccccc1	71.8*	19.3	-0.8
COc1ccc(NC(=O)Nc2ccc3c(c2)C(=O)N([C@H](C)CO)C[C@H](C)[C@H](CN(C)Cc2ccc(C(F)(F)F)cc2)OCCCC[C@@H](C)O3)cc1	71.4*	-4.0	·
C[C@@H]1CN([C@@H](C)CO)C(=O)c2cccc(NC(=O)Nc3ccc(C(F)(F)F)cc3)c2O[C@@H]1CN(C)CC1CC1	-17.5	-18.8	-1.4
C[C@@H]1CN([C@@H](C)CO)C(=O)Cc2cc(NS(=O)(=O)c3ccc(F)cc3)ccc2O[C@H]1CN(C)Cc1ccccc1	·	·	-0.5
O=C(O)CCCCCCC(=O)NN=C1CCCCCCC1	-20.7	7.6	-0.6
C[C@@H]1CCCCO[C@@H](CN(C)C(=O)Nc2ccc(C(F)(F)F)cc2)[C@H](C)CN([C@H](C)CO)C(=O)c2cc(NS(=O)(=O)c3cccs3)ccc2O1	·	·	-0.2
C/C(=N\O)C(=O)NCCCCCNC(=O)OCc1ccccc1	·	·	0.4
C[C@H](CO)N1C[C@H](C)[C@H](CN(C)Cc2ccc(C(=O)Nc3ccccc3N)cc2)Oc2c(NC(=O)Nc3ccc4c(c3)OCO4)cccc2C1=O	54.8	-10.3	0.3
C[C@@H]1CN([C@@H](C)CO)C(=O)c2cc(NS(=O)(=O)c3ccc(F)cc3)ccc2O[C@@H]1CN(C)Cc1ccc(C(=O)Nc2ccccc2N)cc1	31.1	17.2	·
C[C@@H]1CN([C@@H](C)CO)C(=O)c2cccc(NC(=O)C3CCCCC3)c2O[C@H]1CN(C)Cc1ccc(C(F)(F)F)cc1	75.5*	-26.8	-0.7
C[C@H]1CN([C@@H](C)CO)C(=O)Cc2cc(NC(=O)NC3CCCCC3)ccc2O[C@H]1CN(C)Cc1ccc(C(=O)Nc2ccccc2N)cc1	67.3*	3.3	-1.5
